Measurements pooled from the literature.
Protocols differ between the studies behind these lines.
Target: Serine/threonine-protein kinase WNK3 (WNK3, Homo sapiens, UniProt Q9BYP7)

With `O=C(Nc1cnn(-c2csc(C(=O)NC3COC3)c2)c1)Nc1c(F)cccc1Cl` the remaining activity was 91.8% (enzyme activity, inhibitor; 5 µM).
For `O=c1nc(-c2ccccn2)sc2ccccc12`, the remaining binding was 100% (binding, competition with immobilised ligand; 1 µM).
The inhibition of `Cc1ccc(Nc2nccc(N(C)c3ccc4c(C)n(C)nc4c3)n2)cc1S(N)(=O)=O` is reported as 33% (enzyme activity, inhibitor; 10 µM).
`Cc1cc(NC(=O)c2cccc(S(F)(F)(F)(F)F)c2)cc(-n2ccn3nc(-c4cccnc4)cc23)c1` has a remaining binding of 100% (cell-free assay, competition with immobilised ligand; 1 µM).
The remaining signal of `O=C1NC(=O)c2cc(Nc3ccc(F)cc3)c(Nc3ccc(F)cc3)cc21` is reported as 92.7% (cell-free assay; 0.5 µM).
`CCCS(=O)(=O)Nc1ccc(F)c(C(=O)c2c[nH]c3ncc(-c4ccc(Cl)cc4)cc23)c1F` gave an inhibition of under 10% (enzyme activity, inhibitor; 1 µM).
With `CNC(=O)c1cc(Oc2ccc(NC(=O)Nc3ccc(Cl)c(C(F)(F)F)c3)cc2)ccn1` the inhibition was -4% (enzyme activity, inhibitor; 10 µM).
For `Cc1sc(C(=O)NC2COC2)cc1-n1cc(NC(=O)Nc2c(F)cccc2Cl)cn1`, the remaining activity was 102% (enzyme activity, inhibitor; 10 µM).
`CC(C)(C)c1nc2c(s1)c1nc(N)ncc1c1ccc(NS(=O)(=O)c3c(F)cccc3F)c(F)c12` gave a remaining activity of 91% (enzyme activity, inhibitor, radiometric; 1 µM).
For `CCCOc1ccc([C@H]2[C@H](C(=O)O)[C@@H](c3ccc4c(c3)OCO4)CN2CC(=O)Nc2c(CC)cccc2CC)cc1`, the remaining binding was 90% (cell-free assay, competition with immobilised ligand; 1 µM).
`Cc1cc(NC(=O)c2cccc3cc(-c4cccc5[nH]nc(N)c45)ccc23)ccc1F` has an activity vs control of 93% (enzyme activity, inhibitor; 0.1 µM).
`CC(C)(O)[C@H]1CC[C@H](Nc2ccc3ncc(-c4cccc(C(F)(F)F)c4)n3n2)CC1` gave a remaining activity of 90.7% (enzyme activity, inhibitor; 1 µM).
With `Cc1cnc(NC2CCOCC2)nc1-n1cnc(C(=O)NC(CN)c2cc(F)cc(Cl)c2)c1` (centres unmarked) the remaining activity was 103% (enzyme activity, inhibitor, radiometric; 1 µM).
`O=C(NCCCC1CCCCC1)c1ccc(CNC(=O)c2cnn(-c3ccccc3)c2C(F)(F)F)cc1` gave a remaining binding of 100% (cell-free assay, competition with immobilised ligand; 0.1 µM).
For `COc1cc(Cl)c(C(=O)N[C@@H](CN[C@H]2CC[C@@H](N)CC2)Cc2ccc(C#N)cc2)cc1-c1ccc(CN[C@H](C)c2ccc(C)cc2)o1`, the remaining activity was 99% (enzyme activity, inhibitor; 1 µM).
For `CN(C)C(=O)Cn1cc(-c2nc([C@@](C)(c3ccc(-c4cnc(N)nc4)cc3)C3CC3)no2)cn1`, the remaining binding was 76% (cell-free assay, competition with immobilised ligand; 1 µM).
`CCN(CC)CCNC(=O)c1c(C)[nH]c(/C=C2\C(=O)Nc3ccc(F)cc32)c1C` gave an inhibition of 7% (enzyme activity, inhibitor; 10 µM).
